In paper PMC3502708 (Journal of molecular biology, 2012):

What was measured:
[1] = system: endogenous H3K14ac / histone H3 in HEK293 cells; assay type: cell-based; conditions: anti-Flag IP, anti-H3K14ac immunoblot
Summary of the method: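 HEK293 cells were seeded at 300,000 per 6 cm dish and lipofection-transfected with Flag-tagged MORF N-terminal constructs (aa 1–352, or aa 1–215 lacking PHD1/2). After about 48 h, cells were lysed in buffer with 150 mM KCl and immunoprecipitated on anti-Flag M2 agarose. Beads were washed extensively and eluted in 50 mM phosphoric acid. Blots were probed with anti-Flag, anti-H3K14ac and anti-H3. Where indicated, TSA (3 μM) was added to the medium 6 h before harvest.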

HEK293 cells = test: Live green fluorescence microscopy of GFP-MORF constructs; assay type: cell-based; conditions: 18 h post-transfection

B1: N-MORFΔPHD1/2: N-MORF (amino acids 1–215) in which the PHD1/2 fingers are deleted, Flag-tag fusion (protein)
chain: MVKLANPLYTEWILEAIQKIKKQKQRPSEERICHAVSTSHGLDKKTVSEQLELSVQDGSVLKVTNKGLASYKDPDNPGRFSSVKPGTFPKSAKGSRGSCNDLRNVDWNKLLRRAIEGLEEPNGSSLKNIEKYLRSQSDLTSTTNNPAFQQRLRLGAKRAVNNGRLLKDGPQYRVNYGSLDGKGAPQYPSAFPSSLPPVSLLPHEKDQPRADPIPI
modifications: left off: Flag, end not stated, kept
Co-immunoprecipitation of endogenous H3K14ac [1]: unable to pull down acetylated histone H3

B2: GFP-N-MORFΔPHD1/2: GFP-tagged N-MORFΔPHD1/2 (amino acids 1–215) (protein, UniProt Q8WYB5 1-215, looked up, fragment)
chain: B1 chain
modifications: GFP tag
Subcellular localization of GFP-MORF construct (HEK293 cells): evenly dispersed in the nucleus

B3: N-MORF: entire N-terminal region of MORF (amino acids 1–352), Flag-tag fusion (protein)
chain: MVKLANPLYTEWILEAIQKIKKQKQRPSEERICHAVSTSHGLDKKTVSEQLELSVQDGSVLKVTNKGLASYKDPDNPGRFSSVKPGTFPKSAKGSRGSCNDLRNVDWNKLLRRAIEGLEEPNGSSLKNIEKYLRSQSDLTSTTNNPAFQQRLRLGAKRAVNNGRLLKDGPQYRVNYGSLDGKGAPQYPSAFPSSLPPVSLLPHEKDQPRADPIPICSFCLGTKESNREKKPEELLSCADCGSSGHPSCLKFCPELTTNVKALRWQCIECKTCSACRVQGRNADNMLFCDSCDRGFHMECCDPPLSRMPKGMWICQVCRPKKKGRKLLHEKAAQIKRRYAKPIGRPKNKLKQR
modifications: left off: Flag, end not stated, kept
Co-immunoprecipitation of endogenous H3K14ac [1]: co-immunoprecipitated endogenous H3K14ac

B4: GFP-N-MORF: GFP-tagged N-MORF (amino acids 1–352) (protein, UniProt Q8WYB5 1-352, looked up, fragment)
chain: B3 chain
modifications: GFP tag
Subcellular localization of GFP-MORF construct (HEK293 cells): clearly associated with chromatin forming nuclear speckles
